Measurements reported in ChEMBL document CHEMBL4819084, “Discovery of 3,5-dimethylisoxazole derivatives as novel, potent inhibitors for bromodomain and extraterminal domain (BET) family” (Bioorg Med Chem, 2021).

What was measured:
CT26 [1] = experiment: Antiproliferative activity against […] assessed as inhibition of cell proliferation incubated for 48 hrs by MTT assay; format: functional, cell-based; conditions: Mus musculus, CT26, 48 h
Summary of the method: (§1)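 Cryopreserved cells thawed at 37 °C, cultured one day, then seeded at 5000–10,000 cells/well in 96-well plates and left overnight to attach. Compound added at a single concentration or as a gradient series and incubated 48 h. MTT solution added and absorbance read.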

U-266 [2] = experiment: Antiproliferative activity against human U-266 cells assessed as inhibition of cell proliferation incubated for 48 hrs by MTT assay; format: functional, cell-based; conditions: U-266, 48 h; summary of the method: as §1
[3] = Cytotoxicity against human MCF-10A cells assessed as inhibition of cell proliferation at 2 uM incubated for 48 hrs by MTT assay; format: cell-based; summary of the method: as §1
CT26 [4] = experiment: Antiproliferative activity against […] assessed as inhibition of cell proliferation at 2 uM incubated for 48 hrs by MTT assay relative to control; format: functional; conditions: Mus musculus; summary of the method: as §1
MCF7 = experiment: Antiproliferative activity against human MCF7 cells assessed as inhibition of cell proliferation at 2 uM incubated for 48 hrs by MTT assay relative to control; format: functional; summary of the method: as §1
HepG2 [5] = experiment: Antiproliferative activity against human HepG2 cells assessed as inhibition of cell proliferation at 2 uM incubated for 48 hrs by MTT assay relative to control; format: functional; summary of the method: as §1
HCT-116 = experiment: Antiproliferative activity against human HCT-116 cells assessed as inhibition of cell proliferation at 2 uM incubated for 48 hrs by MTT assay relative to control; format: functional; summary of the method: as §1
U-266 [6] = experiment: Antiproliferative activity against human U-266 cells assessed as inhibition of cell proliferation at 0.1 uM incubated for 48 hrs by MTT assay relative to control; format: functional; summary of the method: as §1
[7] = molecular target: Bromodomain-containing protein 4 (Homo sapiens, UniProt O60885); experiment: Inhibition of BRD4-BD1 (unknown origin) preincubated for 15 mins followed by substrate addition and measured after 1 hr
HepG2 [8] = experiment: Antiproliferative activity against human HepG2 cells assessed as inhibition of cell proliferation incubated for 48 hrs by MTT assay; format: functional, cell-based; conditions: HepG2, 48 h; summary of the method: as §1

Row | Structure (SMILES) | IC50 (CT26 [1]) [µM] | IC50 (U-266 [2]) [µM] | inhibition at 48 h, 2 µM [3] [%] | inhibition at 2 µM (CT26 [4]) [%] | inhibition at 2 µM (MCF7) [%] | inhibition at 2 µM (HepG2 [5]) [%] | inhibition at 2 µM (HCT-116) [%] | inhibition at 0.1 µM (U-266 [6]) [%] | IC50 [7] [µM] | IC50 (HepG2 [8]) [µM]
1 | CCS(=O)(=O)Nc1ccc(Oc2ccc(F)cc2F)c(-c2cn(C)c(=O)c3[nH]ccc23)c1 [MIVEBRESIB] | 48.3 | 2.03 |  |  |  |  |  |  |  | 
2 | Cc1noc(C)c1-c1ccc2c(c1)C(c1ccccc1)N(Cc1nc(-c3ccc(F)cc3)cs1)C(=O)N2C (stereo not given) |  |  | 8.5 | 16.4 | 27.4 | 41.1 | 33.3 | 12.6 |  | 
3 | Cc1noc(C)c1-c1ccc2c(c1)C(c1ccccc1)N(CCCCBr)C(=O)N2C (stereo not given) |  |  |  |  |  |  |  |  | 0.013 | 
4 | Cc1noc(C)c1-c1ccc2c(c1)C(c1ccccc1)N(CCCCCCCC(=O)N1CCN(c3ccc4nnc(Cl)n4n3)CC1)C(=O)N2C (stereo not given) |  |  | 0.5 | 8.8 | 28.7 | 13.6 | 14.1 | 8.5 | 0.037 | 
5 | Cc1noc(C)c1-c1ccc2c(c1)C(c1ccccc1)N(Cc1ncc(-c3ccccc3)o1)C(=O)N2C (stereo not given) |  |  | 3.7 | 21.2 | 34 | 50.6 | 30 | 15.1 | 0.105 | 
6 | Cc1noc(C)c1-c1ccc2c(c1)C(c1ccccc1)NC(=O)N2C (stereo not given) | 36 | 35.4 | 6.8 | 44 | 33.5 | 32.5 | 27.8 | 13.1 | 0.053 | 18.8
7 | Cc1noc(C)c1-c1ccc2c(c1)C(c1ccccc1)N(CCCCCC(=O)N1CCN(c3ccc4nnc(Cl)n4n3)CC1)C(=O)N2C (stereo not given) |  |  | 14.7 | 25.1 | 33.6 | 30.7 | 38.4 | 31.3 | 0.0092 | 
8 | Cc1noc(C)c1-c1ccc2c(c1)C(c1ccccc1)N(Cc1nc(-c3ccccc3)cs1)C(=O)N2C (stereo not given) |  |  | 2.7 | 15.5 | 29.1 | 44.5 | 26.7 | 12.7 |  | 
9 | Cc1noc(C)c1-c1ccc2c(c1)C(c1ccccc1)N(Cc1nnc(-c3ccc(F)cc3)o1)C(=O)N2C (stereo not given) |  |  | 0.7 | 24 | 26.7 | 52.8 | 36.6 | 26.8 | 0.058 | 
10 | Cc1noc(C)c1-c1ccc2c(c1)C(c1ccccc1)N(Cc1nnc(-c3ccccc3)s1)C(=O)N2C (stereo not given) |  |  | 3.3 | 28.1 | 35.7 | 35.2 | 26.9 | 20.3 | 0.074 | 
11 | Cc1noc(C)c1-c1ccc2c(c1)C(c1ccccc1)N(CCOCCN1CCN(c3ccc4nnc(Cl)n4n3)CC1)C(=O)N2C (stereo not given) | 22.9 | 3.05 | 6 | 25.1 | 34.7 | 36.7 | 18.7 | 29.5 | 0.012 | 21
12 | Cc1noc(C)c1-c1ccc2c(c1)C(c1ccccc1)N(Cc1csc(-c3ccc(F)cc3)n1)C(=O)N2C (stereo not given) |  |  | 6.8 | 17 | 37.9 | 31.3 | 31.8 | 8.4 |  | 
13 | Cc1noc(C)c1-c1ccc2c(c1)C(c1ccccc1)N(CCCCCCN1CCN(c3ccc4nnc(Cl)n4n3)CC1)C(=O)N2C (stereo not given) | 7.95 | 2.12 | 5.3 | 20.3 | 33.1 | 51.9 | 44.7 | 45.5 | 0.0031 | 9.45
14 | Cc1noc(C)c1-c1ccc2c(c1)C(c1ccccc1)N(CC(=O)N1CCN(c3ccc4nnc(Cl)n4n3)CC1)C(=O)N2C (stereo not given) |  |  | 10.9 | 27.5 | 33.4 | 28.5 | 48.9 | 19.8 | 0.0056 | 
15 | Cc1nc(-c2ccccc2)sc1CN1C(=O)N(C)c2ccc(-c3c(C)noc3C)cc2C1c1ccccc1 (stereo not given) |  |  | 4.9 | 20.1 | 35.1 | 29.2 | 28.3 | 7.19 |  | 
16 | Cc1noc(C)c1-c1ccc2c(c1)C(c1ccccc1)N(CCCCCN1CCN(c3ccc4nnc(Cl)n4n3)CC1)C(=O)N2C (stereo not given) | 11.8 | 1.99 | 9.3 | 33.8 | 33.4 | 39.8 | 39 | 48.4 | 0.0088 | 14
17 | Cc1nc(-c2ccc(F)cc2)sc1CN1C(=O)N(C)c2ccc(-c3c(C)noc3C)cc2C1c1ccccc1 (stereo not given) |  |  | 6.5 | 28.8 | 33.4 | 26.4 | 26 | 10 |  | 
18 | Cc1noc(C)c1-c1ccc2c(c1)C(c1ccccc1)N(Cc1nnc(-c3ccccc3)o1)C(=O)N2C (stereo not given) | 21.2 | 3.45 | 12.4 | 30.1 | 34.1 | 34.7 | 31.4 | 26.7 | 0.055 | 19.5
19 | Cc1noc(C)c1-c1ccc2c(c1)C(c1ccccc1)N(Cc1csc(-c3ccccc3)n1)C(=O)N2C (stereo not given) |  |  | 4.4 | 23.5 | 17.5 | 34 | 28.4 | 10.4 |  | 
20 | Cc1sc2c(c1C)C(c1ccc(Cl)cc1)=N[C@@H](CC(=O)OC(C)(C)C)c1nnc(C)n1-2 | 28.7 | 3.45 | 6.5 | 37.9 | 35.4 | 22.2 | 30.3 | 35.7 |  | 18.4
